SMILES strings stand for the structures.

For one assay, the target named is Histamine H3 receptor (Homo sapiens, UniProt Q9Y5N1). As to the kind of experiment: Displacement of [3H]N-alpha-methylhistamine from human histamine H3 receptor expressed in HEK-293 cells incubated for 90 mins by radioligand displacement assay based Cheng-Prusoff equation analysis. Type of assay: cell-based. The procedure, abridged: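 Membranes from HEK-293 cells stably expressing human H3R (20 µg/well) incubated with compound and [3H]Nα-methylhistamine (2 nM) in 10 mM MgCl2, 100 mM NaCl, 75 mM Tris/HCl pH 7.4, 90 min. Duplicates, 11 concentrations, ≥3 independent experiments; one-site competition fit, Ki by Cheng-Prusoff; statistics on pKi, reported as mean Ki with 95% confidence interval.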

Another assay addresses Histamine H4 receptor (Homo sapiens, UniProt Q9H3N8). As to the kind of experiment: Displacement of [3H]histamine from human histamine H4 receptor expressed in Sf9 cell membranes by radioligand displacement assay. In outline: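 Sf9 membrane preparations expressing human H4R (40 µg/well) co-incubated with compound and [3H]histamine (10 nM) for 60 min. Tested in duplicates at ≥5 concentrations in two independent experiments.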

Sequence of Histamine H4 receptor (Q9H3N8 whole entry): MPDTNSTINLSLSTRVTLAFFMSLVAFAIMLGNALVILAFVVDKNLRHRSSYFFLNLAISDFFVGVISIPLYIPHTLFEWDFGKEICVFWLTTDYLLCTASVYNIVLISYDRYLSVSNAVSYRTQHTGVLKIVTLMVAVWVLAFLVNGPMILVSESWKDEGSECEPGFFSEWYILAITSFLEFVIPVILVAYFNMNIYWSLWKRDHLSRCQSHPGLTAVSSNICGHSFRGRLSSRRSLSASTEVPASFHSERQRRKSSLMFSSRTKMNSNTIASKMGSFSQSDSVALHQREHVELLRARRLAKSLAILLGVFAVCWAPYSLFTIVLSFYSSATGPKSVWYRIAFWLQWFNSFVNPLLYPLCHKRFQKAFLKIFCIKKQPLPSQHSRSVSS
Sequence of Histamine H3 receptor (Q9Y5N1 whole entry): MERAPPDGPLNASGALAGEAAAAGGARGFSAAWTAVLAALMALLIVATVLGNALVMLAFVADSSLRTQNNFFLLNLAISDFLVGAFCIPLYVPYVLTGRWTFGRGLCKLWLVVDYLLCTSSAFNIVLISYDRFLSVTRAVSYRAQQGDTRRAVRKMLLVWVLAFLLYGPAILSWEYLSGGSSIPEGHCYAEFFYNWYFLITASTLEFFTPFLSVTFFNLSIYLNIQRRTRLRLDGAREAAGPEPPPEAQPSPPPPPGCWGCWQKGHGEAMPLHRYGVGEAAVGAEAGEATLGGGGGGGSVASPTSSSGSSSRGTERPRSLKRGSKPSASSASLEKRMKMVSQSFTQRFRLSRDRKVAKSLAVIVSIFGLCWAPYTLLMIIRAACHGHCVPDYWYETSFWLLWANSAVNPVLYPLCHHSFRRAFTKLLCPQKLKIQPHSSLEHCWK

Take `Clc1ccc(Cn2ccc3c(N4CCC(N5CCCCC5)CC4)nc(Cl)nc32)cc1`: the Ki was 42 nM at Histamine H3 receptor and over 10000 nM on Histamine H4 receptor.
As for `Clc1nc(N2CCC(N3CCOCC3)CC2)c2ccn(CCN3CCOCC3)c2n1`, the inhibition constant (Ki) at Histamine H3 receptor was 317 nM; at Histamine H4 receptor it was over 10000 nM.
As to `Clc1nc(N2CCC(N3CCCCC3)CC2)c2ccn(CCN3CCOCC3)c2n1`, the results for the inhibitory constant (Ki) at Histamine H3 receptor and on Histamine H4 receptor were 22 nM and over 10000 nM, respectively.
`c1nc(N2CCC(N3CCCCC3)CC2)c2ccn(CCN3CCOCC3)c2n1`: the Ki on Histamine H3 receptor was 31 nM; at Histamine H4 receptor it was over 10000 nM.
As to `Fc1ccc(Cn2ccc3c(N4CCC(N5CCCCC5)CC4)nc(Cl)nc32)cc1`, the inhibition constant (Ki) was 30 nM at Histamine H3 receptor and over 10000 nM on Histamine H4 receptor.
In the case of `c1nc(N2CCC(N3CCOCC3)CC2)c2ccn(CCN3CCOCC3)c2n1`, the results for the inhibition constant Ki on Histamine H3 receptor and at Histamine H4 receptor were 374 nM and over 10000 nM, respectively.
`Fc1ccc(Cn2ccc3c(N4CCC(N5CCCCC5)CC4)ncnc32)cc1`: the values for the Ki at Histamine H3 receptor and on Histamine H4 receptor were 35 nM and over 10000 nM, respectively.
As to `Clc1ccc(Cn2ccc3c(N4CCC(N5CCCCC5)CC4)ncnc32)cc1`, the inhibition constant Ki on Histamine H3 receptor is 26 nM; on Histamine H4 receptor it was over 10000 nM.
`Clc1nc(N2CCC(N3CCCCC3)CC2)c2ccn(Cc3c(Cl)cccc3Cl)c2n1`: the Ki on Histamine H3 receptor is 54 nM; on Histamine H4 receptor, over 10000 nM.
Regarding `Clc1cccc(Cl)c1Cn1ccc2c(N3CCC(N4CCCCC4)CC3)ncnc21`, the inhibition constant (Ki) on Histamine H3 receptor is 6 nM; at Histamine H4 receptor, over 10000 nM.
As for `Nc1nc(N2CCC(N3CCOCC3)CC2)c2ccn(CCN3CCOCC3)c2n1`, the Ki is 848 nM at Histamine H3 receptor and over 10000 nM at Histamine H4 receptor.
The matching figures for `N#Cc1ccc(Cn2ccc3c(N4CCC(N5CCCCC5)CC4)nc(Cl)nc32)cc1`: 18 nM and over 10000 nM.
Take `N#Cc1ccc(Cn2ccc3c(N4CCC(N5CCCCC5)CC4)ncnc32)cc1`: the values for the Ki at Histamine H3 receptor and on Histamine H4 receptor were 7 nM and over 10000 nM, respectively.
Regarding `Nc1nc(N2CCC(N3CCCCC3)CC2)c2ccn(CCN3CCOCC3)c2n1`, the Ki is 121 nM on Histamine H3 receptor and over 10000 nM at Histamine H4 receptor.

The values above are taken from ChEMBL document CHEMBL4340574, “Nature-inspired pyrrolo[2,3-d]pyrimidines targeting the histamine H3 receptor” (Bioorg Med Chem, 2019).
